Results published in ChEMBL document CHEMBL3596154, “Discovery of biaryl carboxylamides as potent RORγ inverse agonists” (Bioorg Med Chem Lett, 2015).
pEC50: −log10 of the molar value.

Legend:
[1] = AUC (infinity) in rat at 10 mg/kg, po; assay type: ADME, organism-based; parameters: dose 10 mg/kg, route oral, time infinity; details: in vivo
In short: (§1)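 Rat PK; iv dosing at 2.0 mg/Kg in SPEW vehicle, oral dosing at 10 mg/Kg in 0.1% CMC-0.2%Tween; AUCinf reported in ng*hr/mL.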

[2] = target: T1, Nuclear receptor subfamily 1 group I member 2 (Homo sapiens, UniProt O75469); assay: Antagonist activity at Gal4 DNA binding domain-tagged human PXR ligand binding domain expressed in HEK293 cells assessed as inhibition of receptor-mediated transcriptional activity by luciferase reporter gene assay; assay type: cell-based
T1 sequence (O75469 whole entry): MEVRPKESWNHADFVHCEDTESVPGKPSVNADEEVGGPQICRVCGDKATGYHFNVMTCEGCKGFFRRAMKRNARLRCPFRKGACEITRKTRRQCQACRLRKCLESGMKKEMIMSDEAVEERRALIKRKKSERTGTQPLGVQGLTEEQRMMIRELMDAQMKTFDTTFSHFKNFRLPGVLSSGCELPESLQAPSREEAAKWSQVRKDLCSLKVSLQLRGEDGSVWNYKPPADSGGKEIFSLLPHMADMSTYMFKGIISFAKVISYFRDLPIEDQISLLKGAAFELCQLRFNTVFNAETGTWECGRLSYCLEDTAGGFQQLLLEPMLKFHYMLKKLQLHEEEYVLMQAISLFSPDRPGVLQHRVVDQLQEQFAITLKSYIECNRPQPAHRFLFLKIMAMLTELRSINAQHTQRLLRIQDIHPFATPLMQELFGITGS
In short: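 Screened by ChemPartner in HEK293 cells transiently co-transfected with a Gal4DBD-human NR LBD construct and a UAS-Luc reporter. Run in antagonist mode, read as % inhibition at a single concentration. Commercial reference compounds were run alongside in the same assay.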

[3] = target: T2, Nuclear receptor ROR-alpha (Homo sapiens, UniProt P35398); assay: Inverse agonist activity at Gal4 DNA binding domain-tagged human RORalpha expressed in HEK293T cells assessed as effect on receptor-mediated transcriptional activity by luciferase reporter gene assay; assay type: cell-based, HEK-293T
T2 sequence (P35398 whole entry): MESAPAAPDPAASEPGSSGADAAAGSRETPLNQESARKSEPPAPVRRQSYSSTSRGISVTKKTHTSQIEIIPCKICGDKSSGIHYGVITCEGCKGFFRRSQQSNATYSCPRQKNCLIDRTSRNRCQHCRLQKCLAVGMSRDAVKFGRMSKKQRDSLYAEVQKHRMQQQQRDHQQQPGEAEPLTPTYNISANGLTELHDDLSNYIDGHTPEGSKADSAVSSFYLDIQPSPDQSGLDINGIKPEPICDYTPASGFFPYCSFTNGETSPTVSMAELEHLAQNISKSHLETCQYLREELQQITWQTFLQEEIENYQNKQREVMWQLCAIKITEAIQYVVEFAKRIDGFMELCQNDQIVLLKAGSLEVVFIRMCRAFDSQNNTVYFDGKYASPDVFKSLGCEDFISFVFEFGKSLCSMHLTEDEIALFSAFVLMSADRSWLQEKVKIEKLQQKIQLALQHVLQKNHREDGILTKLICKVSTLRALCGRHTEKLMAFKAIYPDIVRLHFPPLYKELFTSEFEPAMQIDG
In short: (§2)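 Gal4 reporter assay in 293T cells with the same format as the RORγ Gal4 assay, using Gal4DBD:RORαLBD or Gal4DBD:RORβLBD constructs. Transfection, then compound treatment, then lysis and dual-flash luciferase luminescence. Activity measured in dose-response.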

[4] = target: T1, Nuclear receptor subfamily 1 group I member 2; assay: Agonist activity at Gal4 DNA binding domain-tagged human PXR ligand binding domain expressed in HEK293 cells assessed as activation of receptor-mediated transcriptional activity by luciferase reporter gene assay; assay type: cell-based
In short: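 Screened by ChemPartner as a cell-based transient co-transfection reporter assay in HEK293 cells, using a Gal4DBD-human NR LBD construct with UAS-Luc. Run in agonist mode, read as % activation at a single concentration. Commercial reference compounds were profiled in the same assay for validation.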

[5] = Oral bioavailability in rat at 10 mg/kg; assay type: ADME, organism-based; details: in vivo
[6] = Half life in rat at 2 mg/kg, iv; assay type: ADME, organism-based; details: in vivo
In short: (§3)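 Rats dosed at 2.0 mg/kg intravenously in SPEW vehicle. Plasma exposure profiled for T1/2 and Cmax.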

[7] = Cmax in rat at 10 mg/kg, po; assay type: ADME, organism-based; parameters: dose 10 mg/kg, route oral; details: in vivo
[8] = Clearance in human hepatocytes relative to hepatic blood flow; assay type: ADME, cell-based, Liver, Hepatocyte; details: read-out: CLH
[9] = AUC (infinity) in rat at 2 mg/kg, iv; assay type: ADME, organism-based; parameters: dose 2 mg/kg, time infinity, route intravenous; details: in vivo; in short: as §1
[10] = target: T3, Nuclear receptor ROR-beta (Homo sapiens, UniProt Q92753); assay: Inverse agonist activity at Gal4 DNA binding domain-tagged human RORbeta expressed in HEK293T cells assessed as effect on receptor-mediated transcriptional activity by luciferase reporter gene assay; assay type: cell-based, HEK-293T; in short: as §2
T3 sequence (Q92753 whole entry): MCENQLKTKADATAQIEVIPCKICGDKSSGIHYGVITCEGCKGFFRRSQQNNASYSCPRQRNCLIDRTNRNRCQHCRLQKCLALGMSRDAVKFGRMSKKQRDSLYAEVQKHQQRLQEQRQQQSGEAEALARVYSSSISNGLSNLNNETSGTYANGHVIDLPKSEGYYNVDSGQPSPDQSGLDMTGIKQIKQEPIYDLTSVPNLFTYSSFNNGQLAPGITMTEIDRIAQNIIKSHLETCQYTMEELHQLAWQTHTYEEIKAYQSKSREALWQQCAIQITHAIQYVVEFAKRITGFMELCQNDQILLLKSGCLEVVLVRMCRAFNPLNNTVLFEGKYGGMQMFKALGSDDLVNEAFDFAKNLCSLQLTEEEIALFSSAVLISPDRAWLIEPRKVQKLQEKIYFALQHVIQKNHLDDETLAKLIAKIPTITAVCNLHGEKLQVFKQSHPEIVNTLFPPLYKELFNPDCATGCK

Rattus norvegicus = assay: Clearance in rat at 2 mg/kg, iv relative to hepatic blood flow; assay type: ADME, organism-based, Liver; details: in vivo
In short: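 Rats given 2.0 mg/kg iv in SPEW vehicle. Clearance is expressed as % of hepatic blood flow (%Qh).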

[11] = Clearance in rat hepatocytes relative to hepatic blood flow; assay type: ADME, cell-based, Liver, Hepatocyte; details: read-out: CLH
[12] = Cmax in rat at 2 mg/kg, iv; assay type: ADME, organism-based; parameters: dose 2 mg/kg, route intravenous; details: in vivo; in short: as §3

- AUC(0-inf) [1]: 3130 ng·h/mL
- inhibition (INH) [2]: < 50%
- pEC50 [3]: 5.08
- Activity [4]: < 50%
- bioavailability [5]: 41%
- half-life [6]: 9.6 h
- Cmax [7]: 1210 ng/mL
- hepatic extraction ratio [8]: 0.51
- AUC(0-inf) [9]: 1540 ng·h/mL
- pEC50 [10]: 5.71
- CLH (Rattus norvegicus): 40%
- hepatic extraction ratio [11]: 0.65
- Cmax [12]: 2740 ng/mL
Structure (SMILES): [2H]C([2H])([2H])N(C(=O)c1c(F)cccc1Cl)c1ccc(-c2cc(C(N)=O)ccc2Cl)cc1OCC(F)(F)F
